In ChEMBL document CHEMBL2016518, “Structure-activity relationships of cyanoquinolines with corrector-potentiator activity in ΔF508 cystic fibrosis transmembrane conductance regulator protein” (J Med Chem, 2012):
Calls of active or inactive are those of the source. No cut-off for these calls is given here.

Assays:
Type in all cases: cell-based
[1] = biological target: Cystic fibrosis transmembrane conductance regulator (Homo sapiens, UniProt P13569, F508DEL); assay: (§1) Activity at human CFTR delta F508 mutant expressed in forskolin-stimulated FRT cells assessed as increase in iodine influx measured as decrease in YFP fluorescence after 18 to 24 hrs at 37 degC in presence of genistein
Method in brief: (§2)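 Corrector plate-reader assay. FRT cells stably coexpressing human ΔF508-CFTR and YFP-H148Q/I152L, grown 24 h at 37 °C, then exposed to compound for 16−20 h (up to 25 μM, eight concentrations). Cells are washed, then given forskolin 20 μM plus genistein 50 μM in PBS for 20 min. I⁻ influx comes from the YFP quench recorded 2 s baseline plus 12 s after iodide addition, fitted by exponential regression. Controls are DMSO vehicle and a reference corrector. EC50/Vmax come from four-parameter logistic fits; triplicate.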

[2] = Potentiation of genistein-induced human CFTR delta F508 mutant gating activity expressed in forskolin-stimulated FRT cells assessed as increase in iodine influx measured as decrease in YFP fluorescence after 24 hrs at 27 degC
Method in brief: (§3)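 Potentiator plate-reader assay. FRT cells coexpressing human ΔF508-CFTR and YFP-H148Q/I152L, grown 18−24 h at 37 °C, then rescued 18−24 h at 27 °C. Cells are washed, then given 10 min of forskolin 20 μM plus compound in PBS (eight concentrations, 0−50 μM final). I⁻ influx comes from the YFP quench after iodide addition (2 s baseline, 12 s), by exponential regression. Controls are DMSO and genistein. EC50/Vmax come from four-parameter logistic fits; triplicate.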

FRT [3] = assay: Potentiation of genistein-induced human CFTR delta F508 mutant gating activity expressed in forskolin-stimulated FRT cells assessed as increase in iodine influx measured as decrease in YFP fluorescence after 24 hrs at 27 degC relative to control; method in brief: as §3
[4] = biological target: Cystic fibrosis transmembrane conductance regulator (Homo sapiens, UniProt P13569); assay: as §1; conditions: frt; method in brief: as §2
[5] = test system: Cystic fibrosis transmembrane conductance regulator (Homo sapiens), P13569 [F508del]; assay: Activity at human CFTR delta F508 mutant expressed in forskolin-stimulated basolateral membrane permeabilized FRT cells assessed as increase in apical chloride current at 10 uM after 18 to 24 hrs at 37 degC by short-circuit assay in presence of genistein
Method in brief: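 Short-circuit current. ΔF508-CFTR FRT cells are cultured 7−9 days on permeable inserts, then given compound for 18−24 h at 37 °C. Apical Cl⁻ current is recorded after basolateral permeabilization under an apical-to-basolateral Cl⁻ gradient. Forskolin 20 μM and genistein 50 μM are added, followed by CFTRinh-172 10 μM.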

FRT [6] = assay: Potentiation of genistein-induced human CFTR delta F508 mutant gating activity expressed in forskolin-stimulated basolateral membrane permeabilized FRT cells assessed as increase in apical chloride current at 3 to 100 uM after 24 hrs at 27 degC by short-circuit assay
Method in brief: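 Short-circuit current. ΔF508-CFTR FRT cells are cultured 7−9 days on permeable inserts and temperature-rescued 18−24 h at 27 °C. Apical Cl⁻ current is recorded in basolateral-permeabilized monolayers under an apical-to-basolateral Cl⁻ gradient. Forskolin 20 μM is added, then test compound, with CFTRinh-172 10 μM at the end.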

[7] = Homo sapiens, FRT, 24 h, read-out: EC50

Chain of Cystic fibrosis transmembrane conductance regulator (Homo sapiens, UniProt P13569, F508DEL) (P13569 as listed by the source): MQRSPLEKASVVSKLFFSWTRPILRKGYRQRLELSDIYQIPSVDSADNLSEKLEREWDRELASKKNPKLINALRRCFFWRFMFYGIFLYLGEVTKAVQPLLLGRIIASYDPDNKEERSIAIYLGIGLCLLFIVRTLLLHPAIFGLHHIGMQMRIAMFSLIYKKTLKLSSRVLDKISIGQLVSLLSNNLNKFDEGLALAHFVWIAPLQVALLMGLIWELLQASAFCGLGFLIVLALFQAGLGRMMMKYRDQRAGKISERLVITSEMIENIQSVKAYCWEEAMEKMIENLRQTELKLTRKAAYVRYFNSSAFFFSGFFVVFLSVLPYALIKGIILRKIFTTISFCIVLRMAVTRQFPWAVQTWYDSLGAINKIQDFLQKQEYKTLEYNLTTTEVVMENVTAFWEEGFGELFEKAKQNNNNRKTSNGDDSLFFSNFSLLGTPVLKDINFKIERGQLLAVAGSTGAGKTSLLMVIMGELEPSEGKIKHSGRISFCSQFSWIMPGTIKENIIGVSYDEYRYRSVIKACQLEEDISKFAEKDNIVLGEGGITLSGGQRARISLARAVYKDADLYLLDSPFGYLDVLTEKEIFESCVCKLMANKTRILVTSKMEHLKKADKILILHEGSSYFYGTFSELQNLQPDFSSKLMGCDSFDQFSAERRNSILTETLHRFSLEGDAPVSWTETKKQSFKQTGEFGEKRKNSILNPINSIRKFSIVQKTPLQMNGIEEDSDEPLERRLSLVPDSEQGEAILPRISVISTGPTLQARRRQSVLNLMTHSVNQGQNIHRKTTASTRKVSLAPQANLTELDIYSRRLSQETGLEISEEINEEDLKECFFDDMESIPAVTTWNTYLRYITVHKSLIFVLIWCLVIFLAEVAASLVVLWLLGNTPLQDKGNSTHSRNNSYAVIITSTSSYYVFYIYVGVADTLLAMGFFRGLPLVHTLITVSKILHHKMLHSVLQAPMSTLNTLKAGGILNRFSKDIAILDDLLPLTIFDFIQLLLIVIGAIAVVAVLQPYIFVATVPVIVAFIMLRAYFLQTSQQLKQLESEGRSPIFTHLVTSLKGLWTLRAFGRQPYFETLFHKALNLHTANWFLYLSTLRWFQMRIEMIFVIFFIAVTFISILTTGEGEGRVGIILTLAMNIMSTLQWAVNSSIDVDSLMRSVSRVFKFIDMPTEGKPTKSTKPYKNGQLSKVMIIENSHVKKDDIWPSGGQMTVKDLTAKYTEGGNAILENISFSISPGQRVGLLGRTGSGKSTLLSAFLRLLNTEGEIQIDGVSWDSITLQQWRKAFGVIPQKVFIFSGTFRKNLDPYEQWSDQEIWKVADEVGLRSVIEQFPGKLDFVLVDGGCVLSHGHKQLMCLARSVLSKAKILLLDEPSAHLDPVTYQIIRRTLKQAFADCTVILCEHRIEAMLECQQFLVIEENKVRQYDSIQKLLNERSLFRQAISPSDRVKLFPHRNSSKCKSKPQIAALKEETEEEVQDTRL
Chain of Cystic fibrosis transmembrane conductance regulator (Homo sapiens, UniProt P13569) (P13569 as listed by the source): as above
Chain of Cystic fibrosis transmembrane conductance regulator (Homo sapiens), P13569 [F508del] (P13569 as listed by the source): as above

SMILES | EC50 [1] [µM] | EC50 [2, 7] [µM] | Vmax (FRT [3]) [µM/s] | EC50 [4] | EC50 ([2]; frt) | Activity [5] | Activity (FRT [6])
COc1ccccc1C(=O)NCCNc1nc2cc(C)cc(C)c2cc1C#N | 11 | 2.3 | 154 | – | – | – | –
Cc1cc(C)c2cc(C#N)c(NCCCNC(=O)c3ccccn3)nc2c1 | – | 6.1 | 233 | Not Active | – | – | –
Cc1cc(C)c2cc(C#N)c(N3CCN(C(=O)c4ccccn4)CC3)nc2c1 | – | 7.4 | 102 | Not Active | – | – | –
COc1ccccc1C(=O)N1CCN(c2nc3cc(C)cc(C)c3cc2C#N)CC1 | – | 1 | 129 | Not Active | – | – | –
Cc1cc(C)c2cc(C#N)c(N3CCN(C(=O)c4cccnc4)CC3)nc2c1 | – | – | – | Not Active | Not Active | – | –
Cc1cc(C)c2cc(C#N)c(NCCCNC(=O)c3cccnc3)nc2c1 | 3 | 16 | 115 | – | – | – | –
COc1ccc(C(=O)NCCNc2nc3cc(C)cc(C)c3cc2C#N)cc1 | 3 | 4.1 | 181 | – | – | Active | Active
COc1cccc(C(=O)NCCNc2nc3cc(C)cc(C)c3cc2C#N)c1 | 2.2 | 5.9 | 216 | – | – | Active | Active
Cc1cc(C)c2cc(C#N)c(N3CCN(C(=O)c4ccncc4)CC3)nc2c1 | – | – | – | Not Active | Not Active | – | –
COc1ccc(C(=O)N2CCN(c3nc4cc(C)cc(C)c4cc3C#N)CC2)cc1 | – | 1.3 | 281 | Not Active | – | – | –
COc1ccc(C(=O)NCCCNc2nc3cc(C)cc(C)c3cc2C#N)cc1 | 4.3 | 5 | 231 | – | – | – | –
Cc1cc(C)c2cc(C#N)c(NCCNC(=O)c3cccnc3)nc2c1 | 2.7 | 13.2 | 242 | – | – | – | –
Cc1cc(C)c2cc(C#N)c(NCCCNC(=O)c3ccncc3)nc2c1 | 8.2 | 13.2 | 53 | – | – | – | –
COc1ccc(C(=O)NCCNc2nc3cc(C)cc(C)c3cc2C#N)nc1 | 2.7 | 3.4 | 70 | – | – | – | –
COc1ccc(C(=O)NCCNc2nc3cc(C)cc(C)c3cc2C#N)c(OC)c1 | 4.2 | 55 | 426 | – | – | – | –
Cc1cc(C)c2cc(C#N)c(NCCNC(=O)c3ccccn3)nc2c1 | – | 1.2 | 80 | Not Active | – | – | –
Cc1cc(C)c2cc(C#N)c(NCCNC(=O)c3cnccn3)nc2c1 | 6.7 | – | – | – | Not Active | – | –
Cc1cc(C)c2cc(C#N)c(NCCNC(=O)c3ccncc3)nc2c1 | 7.3 | 10 | 220 | – | – | – | –
COc1ccccc1C(=O)NCCCNc1nc2cc(C)cc(C)c2cc1C#N | – | 27.6 | 254 | Not Active | – | – | –
COc1cccc(C(=O)NCCCNc2nc3cc(C)cc(C)c3cc2C#N)c1 | 4.6 | 4.6 | 147 | – | – | – | –
COc1ccc(C(=O)NCCNc2nc3cc(C)cc(C)c3cc2C#N)cc1OC | 1.5 | 48 | 216 | – | – | – | –
COc1cccc(OC)c1C(=O)NCCNc1nc2cc(C)cc(C)c2cc1C#N | 3.7 | 11.5 | 119 | – | – | – | –
Cc1cc(C)c2cc(C#N)c(NCCNC(=O)c3ccccc3)nc2c1 | – | 10 | 210 | Not Active | – | – | –
COc1cccc(C(=O)N2CCN(c3nc4cc(C)cc(C)c4cc3C#N)CC2)c1 | – | 1.2 | 200 | Not Active | – | – | –
